What was measured:
[1] = system: Ehrlich; test: Cytotoxicity against mouse Ehrlich ascites carcinoma cells assessed as viable cells at 30 uL after 24 hrs by trypan blue exclusion assay; format: functional
Method in brief: (§1)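 EAC cells maintained by i.p. passage in female Swiss albino mice. Cells aspirated from peritoneum, washed in HBSS and centrifuged at 1500 rpm for 15 min; 0.2 mL of diluted suspension plated. Compounds from 10 mmol stock in DMSO/H₂O (0.7:0.3) were added in triplicate and incubated 24 h at 37 °C, 5% CO₂. Viability by trypan blue exclusion; cytotoxicity calculated against control EAC cells.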

[2] = system: Ehrlich; test: Cytotoxicity against mouse Ehrlich ascites carcinoma cells assessed as viable cells at 20 uL after 24 hrs by trypan blue exclusion assay; format: functional; method in brief: as §1
[3] = system: Ehrlich; test: Cytotoxicity against mouse Ehrlich ascites carcinoma cells assessed as cell death at 10 uL after 24 hrs by trypan blue exclusion assay
[4] = system: Mus musculus; test: Increase in catalase activity per milligram of tissue in mouse Ehrlich ascites carcinoma cells implanted in Swiss albino mouse treated after 7 days post-tumor implantation at 1.25 mM/kg, sc for 5 days; format: functional
Method in brief: (§2)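 Livers from tumour-bearing mice were excised and rinsed in ice-cold saline, then in cold 0.15 mol/L Tris–HCl pH 7.4. They were blotted dry, weighed and homogenised at 10% w/v. Lipid peroxidation was expressed as nmol MDA/g tissue, catalase as kU/mg tissue and SOD as U/g tissue.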

[5] = system: Mus musculus; test: Decrease in lipid peroxidation in mouse Ehrlich ascites carcinoma cells implanted in Swiss albino mouse assessed as malondialdehyde per gram of tissue treated after 7 days post-tumor implantation at 1.25 mM/kg, sc for 5 days; format: functional; method in brief: as §2
[6] = system: Ehrlich; test: Antitumor activity against mouse Ehrlich ascites carcinoma cells implanted in Swiss albino mouse assessed as tumor mitotic index treated after 7 days post-tumor implantation at 1.25 mM/kg, sc for 5 days by histopathological analysis; format: functional
Method in brief: (§3)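 H&E-stained 5 µm paraffin sections of solid tumour. Mitotic cells counted in 10 random fields (at least 1000 tumour cells) at 400×. Apoptotic bodies counted in 10 random fields at the same magnification. MI and AI given as percentage of total intact tumour cells.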

[7] = system: Mus musculus; test: Toxicity in Swiss albino mouse bearing mouse Ehrlich ascites carcinoma cells assessed as hepatocyte necrosis treated after 7 days post-tumor implantation at 1.25 mM/kg, sc for 5 days by histopathological analysis; format: organism-based; details: in vivo, 1250 µM
Method in brief: (§4)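 Liver specimens from the treated tumour-bearing mice were paraffin-embedded and cut as 5 µm sections. Sections were H&E-stained and graded for severity of hepatocyte degeneration and necrosis, with 0 meaning no degeneration or necrosis.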

[8] = system: Ehrlich; test: Antitumor activity against mouse Ehrlich ascites carcinoma cells implanted in Swiss albino mouse assessed as tumor necrosis treated after 7 days post-tumor implantation at 1.25 mM/kg, sc for 5 days by histopathological analysis relative to control; format: functional
Method in brief: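 Necrosis scored on H&E-stained 5 µm paraffin sections of excised solid tumour. Severity and percentage necrosis were graded, and an H score was calculated.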

[9] = system: Ehrlich; test: Antitumor activity against mouse Ehrlich ascites carcinoma cells implanted in Swiss albino mouse assessed as tumor apoptotic index treated after 7 days post-tumor implantation at 1.25 mM/kg, sc for 5 days by histopathological analysis; format: functional; method in brief: as §3
[10] = system: Ehrlich; test: Induction of apoptosis in mouse Ehrlich ascites carcinoma cells implanted in Swiss albino mouse assessed as increase in Fas-L expression treated after 7 days post-tumor implantation at 1.25 mM/kg, sc for 5 days by immunohistochemical analysis; format: functional
Method in brief: (§5)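 Solid tumours from EAC-bearing female Swiss albino mice; formalin-fixed, paraffin-embedded 5 µm sections. Microwave antigen retrieval (20 min, 10 mmol citrate, pH 6.0) after peroxidase block; primary antibody overnight at room temperature, labelled streptavidin–biotin HRP detection, DAB chromogen, Mayer's hematoxylin counterstain. Immunoreactivity scored blind by light microscopy as intensity, % positive cells and H score.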

[11] = system: Mus musculus; test: Increase in SOD activity per gram of tissue in mouse Ehrlich ascites carcinoma cells implanted in Swiss albino mouse treated after 7 days post-tumor implantation at 1.25 mM/kg, sc for 5 days; format: functional; method in brief: as §2
[12] = system: Ehrlich; test: Antitumor activity against mouse Ehrlich ascites carcinoma cells implanted in Swiss albino mouse treated after 7 days post-tumor implantation at 1.25 mM/kg, sc for 5 days relative to control; format: functional
Method in brief: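 Female Swiss albino mice (n = 8 per group) received 0.2 mL EAC cells (2 × 10⁶ cells/mL) s.c. between the thighs of the lower limb. From day 7, compounds were given at 1.25 mM/kg s.c. daily for 5 consecutive days. […] control group received DMSO/H₂O. Mice were sacrificed and tumour volume change assessed on day 12 post-implantation.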

[13] = system: Mus musculus; test: Toxicity in Swiss albino mouse bearing mouse Ehrlich ascites carcinoma cells assessed as focal degeneration of hepatocytes treated after 7 days post-tumor implantation at 1.25 mM/kg, sc for 5 days by histopathological analysis; format: organism-based; details: in vivo; method in brief: as §4
[14] = system: Mus musculus; test: Toxicity in Swiss albino mouse bearing mouse Ehrlich ascites carcinoma cells assessed as multifocal degeneration of hepatocytes treated after 7 days post-tumor implantation at 1.25 mM/kg, sc for 5 days by histopathological analysis; format: organism-based; details: in vivo, 1250 µM; method in brief: as §4
[15] = system: Ehrlich; test: Antiangiogenic activity against mouse Ehrlich ascites carcinoma cells implanted in Swiss albino mouse assessed as inhibition of VEGF expression treated after 7 days post-tumor implantation at 1.25 mM/kg, sc for 5 days by immunohistochemical analysis; format: functional; design: scale not given: the % may be the effect or the level left; method in brief: as §5
[16] = system: Ehrlich; test: Antiproliferative activity against mouse Ehrlich ascites carcinoma cells implanted in Swiss albino mouse assessed as inhibition of Ki67 protein expression treated after 7 days post-tumor implantation at 1.25 mM/kg, sc for 5 days by immunohistochemical analysis; format: functional; design: scale not given: the % may be the effect or the level left; method in brief: as §5
[17] = system: Mus musculus; test: Toxicity in Swiss albino mouse bearing mouse Ehrlich ascites carcinoma cells assessed as focal necrosis of hepatocytes treated after 7 days post-tumor implantation at 1.25 mM/kg, sc for 5 days by histopathological analysis; format: organism-based; details: in vivo, 1250 µM; method in brief: as §4
[18] = system: Mus musculus; test: Toxicity in Swiss albino mouse bearing mouse Ehrlich ascites carcinoma cells assessed as hepatocyte degeneration treated after 7 days post-tumor implantation at 1.25 mM/kg, sc for 5 days by histopathological analysis; format: organism-based; details: in vivo, 1250 µM; method in brief: as §4

| SMILES | Activity [1] | Activity [2] | Activity [3] | Activity [4] | Activity [5] | Activity [6] | Activity [7] | Activity [8] | Activity [9] | Activity [10] | Activity [11] | inhibition (INH) [12] | Activity [13] | Activity [14] | Activity [15] | Activity [16] | Activity [17] | Activity [18] |
| --- | --- | --- | --- | --- | --- | --- | --- | --- | --- | --- | --- | --- | --- | --- | --- | --- | --- | --- |
| O=C1CCC(N2C(=O)c3ccccc3C2=O)C(=O)N1CSC(=S)NCCN1CCNCC1 (stereo not drawn) | 68.8% | 60.6% | 45.5% |  |  |  |  |  |  |  |  |  |  |  |  |  |  |  |
| CCCNC(=S)SCN1C(=O)CCC(N2C(=O)c3ccccc3C2=O)C1=O (stereo not drawn) | 88.6% | 75.5% | 10.6% |  |  |  |  |  |  |  |  |  |  |  |  |  |  |  |
| O=C1CCC(N2C(=O)c3ccccc3C2=O)C(=O)N1CSC(=S)NCc1ccccc1 (stereo not drawn) | 61.3% | 59% | 56.7% |  |  |  |  |  |  |  |  |  |  |  |  |  |  |  |
| CN1CCN(NC(=S)SCN2C(=O)CCC(N3C(=O)c4ccccc4C3=O)C2=O)CC1 (stereo not drawn) | 100% | 80.7% | 80.4% | 8.2 kU | 248.4 nmol | 0.002 | Non-toxic | 61% | 0.005 | 60% | 162.2 U | 98.9% | Active |  |  |  |  |  |
| O=C1CCC(N2C(=O)c3ccccc3C2=O)C(=O)N1CSC(=S)N(CCO)CCO (stereo not drawn) | 87.8% | 30.6% | 20.6% |  |  |  |  |  |  |  |  |  |  |  |  |  |  |  |
| CNC(=S)SCN1C(=O)CCC(N2C(=O)c3ccccc3C2=O)C1=O (stereo not drawn) | 85.7% | 80% | 76.5% |  |  |  |  |  |  |  |  |  |  |  |  |  |  |  |
| O=C1CCC(N2C(=O)c3ccccc3C2=O)C(=O)N1CSC(=S)NCCN1CCCCC1 (stereo not drawn) | 100% | 80.8% | 80.5% | 7.2 kU | 247.6 nmol | 0.004 | Non-toxic | 100% | 0.004 | 55% | 145.8 U | 99.6% |  | Active |  |  |  |  |
| O=C1CCC(N2C(=O)c3ccccc3C2=O)C(=O)N1CSC(=S)NNc1ccccc1 (stereo not drawn) | 92% | 81.6% | 80% |  |  |  |  |  |  |  |  |  |  |  |  |  |  |  |
| O=C1CCC(N2C(=O)c3ccccc3C2=O)C(=O)N1 (racemic) [THALIDOMIDE] | 56.4% | 20.5% | 20.5% | 5.8 kU | 330.2 nmol | 0.006 |  | 44% | 0.003 | 66% | 108.4 U | 80.6% | Active |  | 8% | 7.4% | Active |  |
| O=C1CCC(N2C(=O)c3ccccc3C2=O)C(=O)N1CSC(=S)NC1CCCCC1 (stereo not drawn) | 95.2% | 60.8% | 20.6% | 6.4 kU | 257.8 nmol | 0.005 | Non-toxic | 41% | 0.002 | 44% | 128.6 U | 92.7% | Active |  |  |  |  |  |
| CCN(CC)C(=S)SCN1C(=O)CCC(N2C(=O)c3ccccc3C2=O)C1=O (stereo not drawn) | 90.6% | 20.7% | 10.2% |  |  |  |  |  |  |  |  |  |  |  |  |  |  |  |
| O=C1CCC(N2C(=O)c3ccccc3C2=O)C(=O)N1CSC(=S)N1CCCCC1 (stereo not drawn) | 95.3% | 80.4% | 10.3% | 7.2 kU | 276.2 nmol | 0.004 | Non-toxic | 50% | 0.002 | 120% | 152.4 U | 95.9% | Active |  |  |  |  |  |
| CSCN1C(=O)CCC(N2C(=O)c3ccccc3C2=O)C1=O (stereo not drawn) | 82.8% | 71.5% | 62.5% | 6.7 kU | 289.6 nmol | 0.004 | Non-toxic | 49% | 0.002 | 45% | 139.8 U | 90.6% |  |  |  |  |  | Non-toxic |
| O=C1CCC(N2C(=O)c3ccccc3C2=O)C(=O)N1CSC(=S)NN1CCOCC1 (stereo not drawn) | 91.3% | 70.6% | 30.5% |  |  |  |  |  |  |  |  |  |  |  |  |  |  |  |
| O=C1CCC(N2C(=O)c3ccccc3C2=O)C(=O)N1CSC(=S)N1CCOCC1 (stereo not drawn) | 89.7% | 80.5% | 80% |  |  |  |  |  |  |  |  |  |  |  |  |  |  |  |
| O=C1CCC(N2C(=O)c3ccccc3C2=O)C(=O)N1CSC(=S)NCCN1CCOCC1 (stereo not drawn) | 94.7% | 75.7% | 20.6% |  |  |  |  |  |  |  |  |  |  |  |  |  |  |  |
| O=C1CCC(N2C(=O)c3ccccc3C2=O)C(=O)N1CSC(=S)NCCc1ccccc1 (stereo not drawn) | 52% | 47.3% | 45% |  |  |  |  |  |  |  |  |  |  |  |  |  |  |  |
